≈ marks a conversion by molar mass, not a printed value. One block for each compound: values may come before it.
Key:
Assay type in all cases: functional
Staphylococcus aureus [1] = assay: Antibacterial activity against methicillin-resistant Staphylococcus aureus clinical isolate 2
Procedure, shortened: (§1)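 Broth microdilution MIC against clinical S. aureus isolates (incl. MRSA), run per NCCLS guidelines in 96-well plates. Test sample dissolved in sterile water to a 200 µg mL-1 working concentration, then doubling dilutions in Mueller-Hinton broth. Incubated at 37 °C, growth read visually plus resazurin indicator. MIC reported in µg/mL.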

Staphylococcus aureus [2] = assay: Antibacterial activity against methicillin-resistant Staphylococcus aureus clinical isolate 4; procedure, shortened: as §1
Candida albicans = assay: Antifungal activity against Candida albicans NCPF 3179; conditions: Candida albicans; read-out: MIC
Procedure, shortened: (§2)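 Antifungal microdilution in Sabouraud broth. Test sample at 200 µg mL-1 working solution in sterile water was serially doubled down successive rows. Incubation was at 25 °C, followed by visual growth check and addition of resazurin indicator. Read-out is MIC in µg mL-1.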

[3] = tested on: Mycolicibacterium fortuitum; assay: Antibacterial activity against Mycobacterium fortuitum NCTC 10394
Procedure, shortened: (§3)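 Broth microdilution in Mueller-Hinton broth. Samples were dissolved in sterile water to 200 µg mL-1 as the working solution and doubling dilutions were made across rows. Plates were incubated at 37 °C and inspected visually, with resazurin added as growth indicator. MIC reported in µg mL-1.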

Staphylococcus aureus [4] = assay: Antibacterial activity against methicillin-resistant Staphylococcus aureus clinical isolate 5; procedure, shortened: as §1
Staphylococcus aureus [5] = assay: Antibacterial activity against methicillin-resistant Staphylococcus aureus clinical isolate 3; procedure, shortened: as §1
Staphylococcus aureus [6] = assay: Antibacterial activity against methicillin-resistant Staphylococcus aureus clinical isolate 1; procedure, shortened: as §1
Staphylococcus aureus [7] = assay: Antibacterial activity against methicillin-sensitive Staphylococcus aureus NCTC 6571; conditions: Staphylococcus aureus, NCTC 6571; read-out: MIC; procedure, shortened: as §3
Aspergillus niger = assay: Antifungal activity against Aspergillus niger IMI 149007; procedure, shortened: as §2
Enterococcus faecalis = assay: Antibacterial activity against Streptococcus faecalis NCTC 775; conditions: Enterococcus faecalis, NCTC 775; read-out: MIC; procedure, shortened: as §3

SMILES: COc1cccc(/C=C/c2ccc(C(=O)Nc3cc(C(=O)Nc4cc(C(=O)NCCN5CCOCC5)n(C)c4)n(C)c3)cc2)c1
- MIC (Staphylococcus aureus [1]): 4 µg/mL (≈ 6.55 µM)
- MIC (Staphylococcus aureus [2]): 4 µg/mL (≈ 6.55 µM)
- MIC (Candida albicans): > 50 µg/mL
- MIC [3]: > 50 µg/mL
- MIC (Staphylococcus aureus [4]): 4 µg/mL (≈ 6.55 µM)
- MIC (Staphylococcus aureus [5]): 4 µg/mL (≈ 6.55 µM)
- MIC (Staphylococcus aureus [6]): 2 µg/mL (≈ 3.27 µM)
- MIC (Staphylococcus aureus [7]): 6 µg/mL (≈ 9.82 µM)
- MIC (Aspergillus niger): > 50 µg/mL
- MIC (Enterococcus faecalis): 50 µg/mL (≈ 81.9 µM)

SMILES: CC(C)CCn1cc(NC(=O)c2cc(NC(=O)c3cccc(Cl)c3)cn2C)cc1C(=O)Nc1cc(C(=O)NCCCN(C)C)n(C)c1
- MIC (Staphylococcus aureus [1]): 16 µg/mL (≈ 24.1 µM)
- MIC (Staphylococcus aureus [2]): 16 µg/mL (≈ 24.1 µM)
- MIC (Candida albicans): > 50 µg/mL
- MIC [3]: > 50 µg/mL
- MIC (Staphylococcus aureus [4]): 16 µg/mL (≈ 24.1 µM)
- MIC (Staphylococcus aureus [5]): 16 µg/mL (≈ 24.1 µM)
- MIC (Staphylococcus aureus [6]): 16 µg/mL (≈ 24.1 µM)
- MIC (Staphylococcus aureus [7]): 13 µg/mL (≈ 19.6 µM)
- MIC (Aspergillus niger): > 50 µg/mL
- MIC (Enterococcus faecalis): 6 µg/mL (≈ 9.05 µM)

SMILES: CN(C)CCCNC(=O)c1cc(NC(=O)c2cc(NC(=O)c3cc(NC(=N)c4ccc5ccccc5n4)cn3C)cn2C)cn1C
- MIC (Staphylococcus aureus [1]): > 64 µg/mL
- MIC (Staphylococcus aureus [2]): > 64 µg/mL
- MIC (Candida albicans): 50 µg/mL (≈ 80.3 µM)
- MIC [3]: > 50 µg/mL
- MIC (Staphylococcus aureus [4]): > 64 µg/mL
- MIC (Staphylococcus aureus [5]): > 64 µg/mL
- MIC (Staphylococcus aureus [6]): > 64 µg/mL
- MIC (Staphylococcus aureus [7]): > 50 µg/mL
- MIC (Aspergillus niger): 50 µg/mL (≈ 80.3 µM)
- MIC (Enterococcus faecalis): 50 µg/mL (≈ 80.3 µM)

SMILES: CC(C)CCc1sc(NC(=O)c2cc(NC(=O)c3cc4ccccc4cn3)cn2C)nc1C(=O)NCCCN(C)C
- MIC (Staphylococcus aureus [1]): > 64 µg/mL
- MIC (Staphylococcus aureus [2]): > 64 µg/mL
- MIC (Candida albicans): > 50 µg/mL
- MIC [3]: > 50 µg/mL
- MIC (Staphylococcus aureus [4]): > 64 µg/mL
- MIC (Staphylococcus aureus [5]): > 64 µg/mL
- MIC (Staphylococcus aureus [6]): > 64 µg/mL
- MIC (Staphylococcus aureus [7]): 50 µg/mL (≈ 86.8 µM)
- MIC (Aspergillus niger): > 50 µg/mL
- MIC (Enterococcus faecalis): 50 µg/mL (≈ 86.8 µM)

SMILES: CC(C)c1sc(NC(=O)c2cc(NC(=O)c3cc(NC(=O)c4cccc(Cl)c4)cn3C)cn2C)nc1C(=O)NCCCN(C)C
- MIC (Staphylococcus aureus [1]): 11 µg/mL (≈ 16.8 µM)
- MIC (Staphylococcus aureus [2]): 0.5 µg/mL (≈ 0.765 µM)
- MIC (Candida albicans): > 50 µg/mL
- MIC [3]: > 50 µg/mL
- MIC (Staphylococcus aureus [4]): 2 µg/mL (≈ 3.06 µM)
- MIC (Staphylococcus aureus [5]): 11 µg/mL (≈ 16.8 µM)
- MIC (Staphylococcus aureus [6]): 11 µg/mL (≈ 16.8 µM)
- MIC (Staphylococcus aureus [7]): 13 µg/mL (≈ 19.9 µM)
- MIC (Aspergillus niger): > 50 µg/mL
- MIC (Enterococcus faecalis): 6 µg/mL (≈ 9.19 µM)

SMILES: Cn1cc(NC(=O)c2cc(NC(=O)c3csc(/C=C/c4ccc5ccccc5n4)n3)cn2C)cc1C(=O)NCCN1CCOCC1
- MIC (Staphylococcus aureus [1]): 8 µg/mL (≈ 12.5 µM)
- MIC (Staphylococcus aureus [2]): 8 µg/mL (≈ 12.5 µM)
- MIC (Candida albicans): > 50 µg/mL
- MIC [3]: > 50 µg/mL
- MIC (Staphylococcus aureus [4]): 8 µg/mL (≈ 12.5 µM)
- MIC (Staphylococcus aureus [5]): 8 µg/mL (≈ 12.5 µM)
- MIC (Staphylococcus aureus [6]): 8 µg/mL (≈ 12.5 µM)
- MIC (Staphylococcus aureus [7]): 3 µg/mL (≈ 4.7 µM)
- MIC (Aspergillus niger): > 50 µg/mL
- MIC (Enterococcus faecalis): 25 µg/mL (≈ 39.1 µM)

SMILES: COc1ccc(/C=C/c2ccc3cc(C(=O)Nc4cc(C(=O)Nc5cc(C(=O)NCCN6CCOCC6)n(C)c5)n(C)c4)ccc3n2)cc1
- MIC (Staphylococcus aureus [1]): > 64 µg/mL
- MIC (Staphylococcus aureus [2]): > 64 µg/mL
- MIC (Candida albicans): > 50 µg/mL
- MIC [3]: > 50 µg/mL
- MIC (Staphylococcus aureus [4]): > 64 µg/mL
- MIC (Staphylococcus aureus [5]): > 64 µg/mL
- MIC (Staphylococcus aureus [6]): 4 µg/mL (≈ 6.04 µM)
- MIC (Staphylococcus aureus [7]): > 50 µg/mL
- MIC (Aspergillus niger): 50 µg/mL (≈ 75.6 µM)
- MIC (Enterococcus faecalis): 25 µg/mL (≈ 37.8 µM)

SMILES: Cn1cc(NC(=O)c2cc(NC(=O)c3ccc(/C=C/c4cccnc4)cc3)cn2C)cc1C(=O)NCCN1CCOCC1
- MIC (Staphylococcus aureus [1]): 8 µg/mL (≈ 13.8 µM)
- MIC (Staphylococcus aureus [2]): 8 µg/mL (≈ 13.8 µM)
- MIC (Candida albicans): > 50 µg/mL
- MIC [3]: > 50 µg/mL
- MIC (Staphylococcus aureus [4]): 1 µg/mL (≈ 1.72 µM)
- MIC (Staphylococcus aureus [5]): 4 µg/mL (≈ 6.88 µM)
- MIC (Staphylococcus aureus [6]): 2 µg/mL (≈ 3.44 µM)
- MIC (Staphylococcus aureus [7]): 35 µg/mL (≈ 60.2 µM)
- MIC (Aspergillus niger): > 50 µg/mL
- MIC (Enterococcus faecalis): 35 µg/mL (≈ 60.2 µM)

SMILES: COc1cccc(/C=C/c2ccc(C(=O)Nc3cc(C(=O)Nc4cc(C(=O)NCCCN(C)C)n(C)c4)n(C)c3)cc2)c1
- MIC (Staphylococcus aureus [1]): 6.25 µg/mL (≈ 10.7 µM)
- MIC (Staphylococcus aureus [2]): 6.25 µg/mL (≈ 10.7 µM)
- MIC (Candida albicans): > 50 µg/mL
- MIC [3]: > 50 µg/mL
- MIC (Staphylococcus aureus [4]): 6.25 µg/mL (≈ 10.7 µM)
- MIC (Staphylococcus aureus [5]): 6.25 µg/mL (≈ 10.7 µM)
- MIC (Staphylococcus aureus [6]): 6.25 µg/mL (≈ 10.7 µM)
- MIC (Staphylococcus aureus [7]): 6 µg/mL (≈ 10.3 µM)
- MIC (Aspergillus niger): 50 µg/mL (≈ 85.8 µM)
- MIC (Enterococcus faecalis): > 50 µg/mL

SMILES: CN(C)CCCNC(=O)c1cc(NC(=O)c2cc(NC(=O)c3ccc(/C=C/c4cnc5ccccc5c4)cc3)cn2C)cn1C
- MIC (Staphylococcus aureus [1]): 25 µg/mL (≈ 41.4 µM)
- MIC (Staphylococcus aureus [2]): 25 µg/mL (≈ 41.4 µM)
- MIC (Candida albicans): > 50 µg/mL
- MIC [3]: > 50 µg/mL
- MIC (Staphylococcus aureus [4]): 25 µg/mL (≈ 41.4 µM)
- MIC (Staphylococcus aureus [5]): 25 µg/mL (≈ 41.4 µM)
- MIC (Staphylococcus aureus [6]): 25 µg/mL (≈ 41.4 µM)
- MIC (Staphylococcus aureus [7]): 32 µg/mL (≈ 53 µM)
- MIC (Aspergillus niger): > 50 µg/mL
- MIC (Enterococcus faecalis): 13 µg/mL (≈ 21.5 µM)

- MIC (Candida albicans): 50 µg/mL (≈ 74.6 µM)
- MIC [3]: 50 µg/mL (≈ 74.6 µM)
- MIC (Staphylococcus aureus [7]): 50 µg/mL (≈ 74.6 µM)
- MIC (Aspergillus niger): > 50 µg/mL
- MIC (Enterococcus faecalis): 50 µg/mL (≈ 74.6 µM)
SMILES: CC(C)c1sc(NC(=O)c2cc(NC(=O)c3cc(NC(=O)c4cc5ccccc5cn4)cn3C)cn2C)nc1C(=O)NCCCN(C)C

- MIC (Candida albicans): > 50 µg/mL
- MIC [3]: > 50 µg/mL
- MIC (Staphylococcus aureus [7]): 25 µg/mL (≈ 42.9 µM)
- MIC (Aspergillus niger): > 50 µg/mL
- MIC (Enterococcus faecalis): 25 µg/mL (≈ 42.9 µM)
SMILES: COc1cccc(/C=C/c2cccc(C(=O)Nc3cc(C(=O)Nc4cc(C(=O)NCCCN(C)C)n(C)c4)n(C)c3)c2)c1

- MIC (Candida albicans): > 50 µg/mL
- MIC [3]: > 50 µg/mL
- MIC (Staphylococcus aureus [7]): > 50 µg/mL
- MIC (Aspergillus niger): > 50 µg/mL
- MIC (Enterococcus faecalis): > 50 µg/mL
SMILES: COc1cccc(C(=N)Nc2cc(C(=O)Nc3cc(C(=O)Nc4cc(C(=O)NCCN5CCOCC5)n(C)c4)n(C)c3)n(C)c2)c1

— ChEMBL document CHEMBL1138269, “Antimicrobial lexitropsins containing amide, amidine, and alkene linking groups” (J Med Chem, 2007)
